From ChEMBL document CHEMBL5154684 (J Med Chem, 2022)
Activity calls are given as the source filed them. The calls are words filed in the database; no cut-off is given here.

What was measured:
[1] = target: T1, Nuclear factor erythroid 2-related factor 2 (Homo sapiens) (UniProt Q16236); assay: Activation of Nrf2 transcriptional activity in HEK293T cells transfected with TK-Renilla reporter vector and cotransfected with ARE-LUC vector measured after 16 hrs by dual-luciferase reporter gene assay; type: cell-based; conditions: filed as activator, dose 6-60 µM, DDE = dose-dependent effect
T1 sequence (whole entry): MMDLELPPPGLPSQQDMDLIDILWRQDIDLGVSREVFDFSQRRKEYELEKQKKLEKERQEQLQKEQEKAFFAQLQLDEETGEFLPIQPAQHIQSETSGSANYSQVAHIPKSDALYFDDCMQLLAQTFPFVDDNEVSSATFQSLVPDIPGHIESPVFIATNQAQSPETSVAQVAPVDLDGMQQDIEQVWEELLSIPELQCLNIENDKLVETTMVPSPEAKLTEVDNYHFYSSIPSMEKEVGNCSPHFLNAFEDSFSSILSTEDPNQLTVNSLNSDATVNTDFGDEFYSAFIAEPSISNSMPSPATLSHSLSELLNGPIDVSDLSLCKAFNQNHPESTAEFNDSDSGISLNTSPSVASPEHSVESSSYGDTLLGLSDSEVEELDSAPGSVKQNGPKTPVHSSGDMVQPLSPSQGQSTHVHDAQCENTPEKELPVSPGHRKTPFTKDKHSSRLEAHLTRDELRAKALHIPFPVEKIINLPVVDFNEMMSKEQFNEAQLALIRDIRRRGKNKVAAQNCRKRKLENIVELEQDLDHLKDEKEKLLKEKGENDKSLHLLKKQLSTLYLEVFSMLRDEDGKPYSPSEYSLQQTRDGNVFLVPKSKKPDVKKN
Summary of the method: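 HEK293T cells were seeded and cultured 16 h, then co-transfected by calcium phosphate with 3×ARE-LUC and TK-Renilla. […] Lysates were read by dual-luciferase. Triplicates, at least twice. CD is the concentration that doubles luciferase over basal.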

Homo sapiens = organism: Homo sapiens; assay: Selectivity ratio of CD for Nrf2 activation in HEK293T cells to IC50 for inhibition of ROCK2 (unknown origin); type: cell-based
Summary of the method: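 Ratio of CD to ROCK2 IC50. CD is the concentration doubling ARE-luciferase over basal in transfected HEK293T cells after 16 h. […] Reactions were stopped with orthophosphoric acid and captured on P81 filters.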

[2] = target: T2, Nuclear factor erythroid 2-related factor 2 (Mus musculus) (UniProt Q60795); assay: Activation of Nrf2 transcriptional activity in KEAP1+/+ mouse embryonic fibroblast cells assessed as increase in HMOX1 mRNA levels at 20 uM by RT-qPCR analysis; type: cell-based; conditions: filed as activator, time 4-24 hrs, TDE = time-dependent effect
T2 sequence (whole entry): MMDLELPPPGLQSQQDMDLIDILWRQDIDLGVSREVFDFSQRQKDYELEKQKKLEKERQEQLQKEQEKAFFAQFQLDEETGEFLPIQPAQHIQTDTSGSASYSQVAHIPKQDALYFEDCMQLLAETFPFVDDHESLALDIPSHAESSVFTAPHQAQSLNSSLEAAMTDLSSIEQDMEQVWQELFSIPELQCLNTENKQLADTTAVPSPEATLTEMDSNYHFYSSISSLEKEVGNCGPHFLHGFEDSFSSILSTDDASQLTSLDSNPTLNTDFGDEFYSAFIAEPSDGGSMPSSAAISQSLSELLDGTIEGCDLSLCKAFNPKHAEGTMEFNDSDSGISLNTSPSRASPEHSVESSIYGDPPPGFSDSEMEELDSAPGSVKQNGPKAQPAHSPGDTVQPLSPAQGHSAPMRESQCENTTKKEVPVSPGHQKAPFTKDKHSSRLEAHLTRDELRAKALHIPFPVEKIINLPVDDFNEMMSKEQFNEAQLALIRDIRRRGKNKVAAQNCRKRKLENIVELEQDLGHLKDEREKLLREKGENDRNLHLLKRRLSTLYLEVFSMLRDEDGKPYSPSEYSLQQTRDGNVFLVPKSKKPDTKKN
Summary of the method: (§1)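 Keap1+/+ and Keap1–/– MEFs were grown in DMEM with 10% FBS and treated at 20 μM for 4, 8 and 24 h. HMOX1 and NQO1 mRNA measured by qRT-PCR, normalized to β-actin mRNA. n = 4 ± S.E.M., experiments done twice; two-way ANOVA with Bonferroni post hoc.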

[3] = target: T2, Nuclear factor erythroid 2-related factor 2 (Mus musculus); assay: Activation of Nrf2 transcriptional activity in KEAP1-/- mouse embryonic fibroblast cells assessed as increase in HMOX1 mRNA levels at 20 uM measured upto 24 hrs by RT-qPCR analysis; type: cell-based; conditions: filed as activator; summary of the method: as §1
[4] = Stability in pooled human liver microsomes assessed as intrinsic clearance at 8 uM in presence of NADPH measured upto 60 mins by HPLC-MS analysis; type: ADME, Microsome; conditions: 1 h
Albumin [5] = target: T3, Albumin (Homo sapiens, UniProt P02768); assay: Binding affinity to human serum albumin assessed as Stern-Volmer quenching constant by Stern-Volmer plot analysis; type: ADME; conditions: isolated protein
Albumin [6] = target: T3, Albumin; assay: Binding affinity to human serum albumin assessed as association constant by Scatchard equation; type: ADME; conditions: isolated protein
[7] = target: T1, Nuclear factor erythroid 2-related factor 2 (Homo sapiens); assay: Activation of Nrf2 transcriptional activity in human SH-SY5Y cells assessed as induction of accumulation of Nrf2 in nucleus at 20 uM incubated for 30 to 240 mins by Immunoblotting analysis; type: cell-based; conditions: filed as activator, time 60-240 min, in the assay text read “60 to 240 mins” for “30 to 240 mins”
Summary of the method: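 SH-SY5Y cells treated at 20 μM for 1, 2 and 4 h. Cytosolic and nuclear fractions were prepared by hypotonic NP-40 lysis followed by a nuclear extraction buffer. […] Duplicate, at least twice.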

[8] = target: T1, Nuclear factor erythroid 2-related factor 2 (Homo sapiens); assay: Activation of Nrf2 transcriptional activity in human SH-SY5Y cells assessed as increase in HMOX1 mRNA expression at 20 uM by RT-qPCR analysis; type: cell-based; conditions: filed as activator, time 4-24 hrs, TDE = time-dependent effect
Summary of the method: (§2)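 SH-SY5Y cells (DMEM/Ham's F12, 10% FBS) were treated at 20 μM for 4, 8 and 24 h. HMOX1 and NQO1 mRNA measured by qRT-PCR, normalized to β-actin mRNA. Mean of n = 4 ± S.E.M., experiments done twice.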

[9] = target: T1, Nuclear factor erythroid 2-related factor 2 (Homo sapiens); assay: Activation of Nrf2 transcriptional activity in human SH-SY5Y cells assessed as increase in NQO1 mRNA expression at 20 uM by RT-qPCR analysis; type: cell-based; conditions: filed as activator, time 4-24 hrs, TDE = time-dependent effect; summary of the method: as §2
[10] = target: T1, Nuclear factor erythroid 2-related factor 2 (Homo sapiens); assay: Activation of Nrf2 transcriptional activity in human SH-SY5Y cells assessed as increase in HO-1 protein levels at 20 uM incubated for 24 hrs by immunoblot analysis; type: cell-based; conditions: filed as activator
Summary of the method: (§3)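 SH-SY5Y cells exposed to 20 μM for 4, 8 and 24 h. […] Densitometry normalized to β-actin. Duplicate, at least twice; one-way ANOVA with Tukey post-test.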

[11] = target: T1, Nuclear factor erythroid 2-related factor 2 (Homo sapiens); assay: Activation of Nrf2 transcriptional activity in human SH-SY5Y cells assessed as increase in NQO1 protein levels at 20 uM incubated for 24 hrs by immunoblot analysis; type: cell-based; conditions: filed as activator; summary of the method: as §3
[12] = target: T2, Nuclear factor erythroid 2-related factor 2 (Mus musculus); assay: Activation of Nrf2 transcriptional activity in KEAP1+/+ mouse embryonic fibroblast cells assessed as increase in NQO1 mRNA levels at 20 uM by RT-qPCR analysis; type: cell-based; conditions: filed as activator, time 4-24 hrs, TDE = time-dependent effect; summary of the method: as §1
[13] = target: Keap1/Nrf2 (Homo sapiens) (UniProt Q16236+Q14145); assay: Inhibition of Nrf2 (unknown origin)/KEAP1 (unknown origin) protein-protein interaction by measuring inflection temperature at 100 uM by differential scanning fluorimetry; type: protein assay
[14] = target: T1, Nuclear factor erythroid 2-related factor 2 (Homo sapiens); assay: Induction of Nrf2 signalling pathway in human lymphoblast assessed as increase in Nrf2 protein level at 20 uM measured after 24 hrs by immunoblot analysis; type: cell-based; conditions: Lymphoblastoid cell, filed as activator
[15] = target: T1, Nuclear factor erythroid 2-related factor 2 (Homo sapiens); assay: Induction of Nrf2 signalling pathway in human lymphoblast assessed as increase in HMOX1 mRNA level at 20 uM measured after 24 hrs by RT-qPCR analysis; type: cell-based; conditions: Lymphoblastoid cell, filed as activator
Summary of the method: (§4)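 EBV-immortalized lymphoblastoid lines from controls, sALS and SOD1-ALS patients were grown in RPMI-1640 with 10% FBS. They were seeded at 1 × 10^6 cells/mL, serum-starved 12 h, then treated at 20 μM for 24 h. HMOX1 and NQO1 mRNA measured by qRT-PCR, normalized to β-actin mRNA. n = 6–7 controls, 5–6 sALS, 4 SOD1-ALS, ± S.E.M.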

[16] = target: T1, Nuclear factor erythroid 2-related factor 2 (Homo sapiens); assay: Induction of Nrf2 signalling pathway in human lymphoblast assessed as increase in HMOX1 protein level at 20 uM measured after 24 hrs by immunoblot analysis; type: cell-based; conditions: Lymphoblastoid cell, filed as activator
[17] = target: T1, Nuclear factor erythroid 2-related factor 2 (Homo sapiens); assay: Induction of Nrf2 signalling pathway in human lymphoblast assessed as increase in NQO1 protein level at 20 uM measured after 24 hrs by immunoblot analysis; type: cell-based; conditions: Lymphoblastoid cell, filed as activator
[18] = target: T1, Nuclear factor erythroid 2-related factor 2 (Homo sapiens); assay: Induction of Nrf2 signalling pathway in human lymphoblast assessed as increase in NQO1 mRNA level at 20 uM measured after 24 hrs by RT-qPCR analysis; type: cell-based; conditions: Lymphoblastoid cell, filed as activator; summary of the method: as §4
[19] = target: T1, Nuclear factor erythroid 2-related factor 2 (Homo sapiens); assay: Induction of Nrf2 signalling pathway in ALS patient derived human lymphoblasts harboring SOD1 mutation assessed as increase in HMOX1 protein level at 20 uM measured after 24 hrs by immunoblot analysis; type: cell-based; conditions: Lymphoblastoid cell, filed as activator
[20] = target: T1, Nuclear factor erythroid 2-related factor 2 (Homo sapiens); assay: Induction of Nrf2 signalling pathway in ALS patient derived human lymphoblasts harboring SOD1 mutation assessed as increase in NQO1 protein level at 20 uM measured after 24 hrs by immunoblot analysis; type: cell-based; conditions: Lymphoblastoid cell, filed as activator
[21] = target: T1, Nuclear factor erythroid 2-related factor 2 (Homo sapiens); assay: Induction of Nrf2 signalling pathway in ALS patient derived human lymphoblasts harboring SOD1 mutation assessed as increase in HMOX1 mRNA level at 20 uM measured after 24 hrs by RT-qPCR analysis; type: cell-based; conditions: Lymphoblastoid cell, filed as activator; summary of the method: as §4
[22] = target: T1, Nuclear factor erythroid 2-related factor 2 (Homo sapiens); assay: Induction of Nrf2 signalling pathway in ALS patient derived human lymphoblasts harboring SOD1 mutation assessed as increase in NQO1 mRNA level at 20 uM measured after 24 hrs by RT-qPCR analysis; type: cell-based; conditions: Lymphoblastoid cell, filed as activator; summary of the method: as §4
[23] = target: Rho-associated protein kinase 2 (Homo sapiens, UniProt O75116); assay: Inhibition of ROCK2 (unknown origin) using KEAKEKRQEQIAKRRRLSSLRASTSKSGGSQK-peptide as substrate incubated for 30 mins in presence of [gamma-33P]-ATP
Sequence of Rho-associated protein kinase 2 (O75116 whole entry): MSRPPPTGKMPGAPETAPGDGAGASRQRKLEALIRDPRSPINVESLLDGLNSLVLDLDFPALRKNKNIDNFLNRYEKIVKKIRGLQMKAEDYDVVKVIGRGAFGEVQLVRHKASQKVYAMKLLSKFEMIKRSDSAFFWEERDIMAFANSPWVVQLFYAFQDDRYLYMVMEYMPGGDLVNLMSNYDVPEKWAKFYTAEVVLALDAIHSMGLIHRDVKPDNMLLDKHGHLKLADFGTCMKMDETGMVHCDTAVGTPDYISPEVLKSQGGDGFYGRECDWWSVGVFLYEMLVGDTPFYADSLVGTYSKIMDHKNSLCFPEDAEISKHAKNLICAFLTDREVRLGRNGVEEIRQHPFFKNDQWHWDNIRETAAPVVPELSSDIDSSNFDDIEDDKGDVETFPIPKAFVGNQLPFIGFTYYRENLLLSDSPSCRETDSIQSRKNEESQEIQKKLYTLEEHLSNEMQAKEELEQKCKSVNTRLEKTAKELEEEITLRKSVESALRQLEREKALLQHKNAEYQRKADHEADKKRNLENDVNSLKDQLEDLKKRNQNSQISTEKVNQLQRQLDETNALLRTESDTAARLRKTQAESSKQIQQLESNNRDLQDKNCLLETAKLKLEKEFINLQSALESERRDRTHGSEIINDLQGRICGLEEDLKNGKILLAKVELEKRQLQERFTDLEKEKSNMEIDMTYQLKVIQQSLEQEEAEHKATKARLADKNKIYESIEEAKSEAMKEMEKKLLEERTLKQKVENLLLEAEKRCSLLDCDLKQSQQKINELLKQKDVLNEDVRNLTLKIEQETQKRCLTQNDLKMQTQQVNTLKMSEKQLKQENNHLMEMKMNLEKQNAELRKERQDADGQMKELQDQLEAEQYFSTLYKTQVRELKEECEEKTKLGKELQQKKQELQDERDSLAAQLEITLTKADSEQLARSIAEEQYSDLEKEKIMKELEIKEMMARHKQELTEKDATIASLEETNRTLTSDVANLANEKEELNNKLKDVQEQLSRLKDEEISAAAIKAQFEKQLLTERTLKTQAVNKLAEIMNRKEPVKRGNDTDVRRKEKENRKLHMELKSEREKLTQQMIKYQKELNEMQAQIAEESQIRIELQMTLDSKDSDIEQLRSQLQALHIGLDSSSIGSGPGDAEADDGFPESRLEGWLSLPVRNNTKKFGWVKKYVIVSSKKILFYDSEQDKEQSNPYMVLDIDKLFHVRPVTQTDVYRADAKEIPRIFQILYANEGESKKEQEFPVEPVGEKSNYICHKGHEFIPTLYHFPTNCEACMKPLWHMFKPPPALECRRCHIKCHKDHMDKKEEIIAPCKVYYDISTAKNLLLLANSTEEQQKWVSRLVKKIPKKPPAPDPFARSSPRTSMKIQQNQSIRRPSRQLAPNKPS

T3 sequence (P02768 whole entry): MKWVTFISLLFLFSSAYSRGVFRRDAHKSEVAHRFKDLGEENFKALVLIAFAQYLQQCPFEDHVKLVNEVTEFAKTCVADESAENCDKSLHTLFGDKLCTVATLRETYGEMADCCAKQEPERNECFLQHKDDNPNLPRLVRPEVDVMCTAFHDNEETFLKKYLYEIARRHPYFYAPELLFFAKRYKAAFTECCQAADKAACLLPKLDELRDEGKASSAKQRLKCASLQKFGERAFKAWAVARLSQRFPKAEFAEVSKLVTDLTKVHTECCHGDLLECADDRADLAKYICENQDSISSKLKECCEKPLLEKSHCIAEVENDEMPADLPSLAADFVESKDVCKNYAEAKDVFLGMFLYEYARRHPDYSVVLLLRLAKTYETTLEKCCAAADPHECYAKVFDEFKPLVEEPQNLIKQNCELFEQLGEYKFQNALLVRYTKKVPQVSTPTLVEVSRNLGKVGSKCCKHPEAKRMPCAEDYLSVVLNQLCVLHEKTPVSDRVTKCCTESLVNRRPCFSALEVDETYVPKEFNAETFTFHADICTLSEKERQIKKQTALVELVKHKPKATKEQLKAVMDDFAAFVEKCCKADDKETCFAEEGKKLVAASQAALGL
Sequence of Keap1/Nrf2 (Homo sapiens) (Q14145 whole entry, looked up, one chain of several): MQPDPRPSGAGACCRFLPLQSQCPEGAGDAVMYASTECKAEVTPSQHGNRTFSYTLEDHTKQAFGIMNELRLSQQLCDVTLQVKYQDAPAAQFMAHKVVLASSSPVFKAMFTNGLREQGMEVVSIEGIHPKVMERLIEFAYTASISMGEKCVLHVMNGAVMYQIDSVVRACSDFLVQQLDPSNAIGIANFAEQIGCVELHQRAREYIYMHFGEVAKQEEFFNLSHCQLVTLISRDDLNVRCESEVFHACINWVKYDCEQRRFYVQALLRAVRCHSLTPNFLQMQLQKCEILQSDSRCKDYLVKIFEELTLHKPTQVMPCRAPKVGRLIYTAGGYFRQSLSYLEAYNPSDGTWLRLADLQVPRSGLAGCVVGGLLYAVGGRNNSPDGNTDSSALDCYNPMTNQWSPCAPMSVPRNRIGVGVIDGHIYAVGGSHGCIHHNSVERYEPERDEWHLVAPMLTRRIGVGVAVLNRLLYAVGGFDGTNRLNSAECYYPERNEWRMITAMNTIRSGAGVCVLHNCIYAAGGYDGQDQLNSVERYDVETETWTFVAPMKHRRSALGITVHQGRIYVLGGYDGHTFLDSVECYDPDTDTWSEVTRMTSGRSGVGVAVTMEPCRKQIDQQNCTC

O=C(CCc1ccc(O)c(O)c1)N1CCN(S(=O)(=O)c2cccc3cnccc23)CC1
Activity [1]: Dde | Selectivity ratio (Homo sapiens): 46.9

O=C(/C=C/c1ccc(O)c(O)c1)N1CCCN(S(=O)(=O)c2cccc3cnccc23)CC1
Activity [1]: Dde | Selectivity ratio (Homo sapiens): 5.2

O=C(CCc1ccc(O)c(O)c1)N1CCCN(S(=O)(=O)c2cccc3cnccc23)CC1
Activity [1]: Dde | Activity [2]: Tde | Activity [3]: Active | CLint [4]: 15.3 µL/min/mg | KSV (Albumin [5]): 1.68 10^5L/mol | ka (Albumin [6]): 7.94 10^5L/mol | Selectivity ratio (Homo sapiens): 1.4 | Activity [7]: Active | Activity [8]: Tde | Activity [9]: Tde | Activity [10]: Active | Activity [11]: Active | Activity [12]: Tde | deltaT [13]: 0.2 °C | Activity [14]: Active | Activity [15]: Active | Activity [16]: Active | Activity [17]: Active | Activity [18]: Active | Activity [19]: Active | Activity [20]: Active | Activity [21]: Active | Activity [22]: Active

COc1cc(CCC(=O)N2CCN(S(=O)(=O)c3cccc4cnccc34)CC2)ccc1O
IC50 [23]: > 10 µM
